Measurements: PubChem BioAssay AID623975 (Vanderbilt High Throughput Screening Facility, 2012)

Biological target: G protein-activated inward rectifier potassium channel 4 (Homo sapiens) + G protein-activated inward rectifier potassium channel 1 (Homo sapiens) (UniProt P48544+P48549)
Assay: activation of GIRK1/4-mediated thallium influx – cell-based, HEK-293 hGIRK1/4, thallium flux, FluoZin-2, concentration-response, dose response (AID 623975)
Settings: HEK-293 hGIRK1/4, thallium flux FluoZin-2 fluorescence
Outline: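 System – HEK-293 line stably expressing hGIRK1/4 · Probe or stimulus – thallium plus EC20 glutamate · Timing – dye loading ~60 min at room temperature, compound 4 min · Technique – FluoZin-2 thallium-flux fluorescence · Measure – Vehicle-corrected slope as % of MPD, logistic potency fit · Control set – vehicle baseline, 80 mM MPD maximum · Replication – triplicate wells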

Chain of G protein-activated inward rectifier potassium channel 4 (Homo sapiens) + G protein-activated inward rectifier potassium channel 1 (Homo sapiens) (P48544 whole entry, looked up): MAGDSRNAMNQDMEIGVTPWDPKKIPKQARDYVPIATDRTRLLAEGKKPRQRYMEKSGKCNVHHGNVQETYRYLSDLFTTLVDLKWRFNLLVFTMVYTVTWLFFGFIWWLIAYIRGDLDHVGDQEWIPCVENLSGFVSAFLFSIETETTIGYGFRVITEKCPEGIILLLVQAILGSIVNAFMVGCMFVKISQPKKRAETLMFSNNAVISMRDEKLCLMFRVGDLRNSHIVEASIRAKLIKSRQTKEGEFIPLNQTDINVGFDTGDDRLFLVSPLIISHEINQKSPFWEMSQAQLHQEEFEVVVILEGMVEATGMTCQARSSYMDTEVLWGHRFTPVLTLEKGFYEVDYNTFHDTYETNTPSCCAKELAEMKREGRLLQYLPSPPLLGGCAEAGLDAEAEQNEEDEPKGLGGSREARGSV
Chain of G protein-activated inward rectifier potassium channel 4 (Homo sapiens) + G protein-activated inward rectifier potassium channel 1 (Homo sapiens) (P48549 whole entry, looked up): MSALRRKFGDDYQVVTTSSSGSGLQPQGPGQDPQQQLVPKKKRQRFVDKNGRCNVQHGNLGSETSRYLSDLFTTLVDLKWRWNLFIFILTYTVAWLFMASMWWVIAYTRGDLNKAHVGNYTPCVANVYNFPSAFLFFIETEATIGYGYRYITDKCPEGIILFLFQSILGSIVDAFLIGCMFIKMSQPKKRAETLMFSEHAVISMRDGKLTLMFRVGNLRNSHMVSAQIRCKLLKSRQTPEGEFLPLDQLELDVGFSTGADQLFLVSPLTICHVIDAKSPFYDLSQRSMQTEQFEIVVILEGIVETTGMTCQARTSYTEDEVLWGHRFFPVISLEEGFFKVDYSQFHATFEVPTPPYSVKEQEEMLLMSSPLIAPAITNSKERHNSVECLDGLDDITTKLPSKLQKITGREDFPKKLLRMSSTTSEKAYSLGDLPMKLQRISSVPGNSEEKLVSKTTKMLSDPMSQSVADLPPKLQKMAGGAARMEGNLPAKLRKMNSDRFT

EC50: 1.12 µM
Structure (SMILES): Cc1cc(NC(=O)Nc2ccc(F)c(F)c2)n(-c2ccccc2)n1
